Each block holds one compound with its values, some of them ahead of it.
Key:
BCRP [1] = settings: cited from earlier work
BCRP [2] = biological target: T1, BCRP (Rattus norvegicus, UniProt Q80W57); test: In vivo pharmacokinetic interaction with the BCRP substrate sulfasalazine; design: species or system Sprague-Dawley (SD) rats; settings: rats; for half-life: male, Sprague-Dawley, rat, plasma, po, 2 mg/kg, t1/2 of sulfasalazine; for increase of sulfasalazine AUClast versus sulfasalazine alone / increase of sulfasalazine Cmax versus sulfasalazine alone: flavonol 5 mg/kg co-administered with sulfasalazine 2 mg/kg oral
T1 sequence (Q80W57 1-657): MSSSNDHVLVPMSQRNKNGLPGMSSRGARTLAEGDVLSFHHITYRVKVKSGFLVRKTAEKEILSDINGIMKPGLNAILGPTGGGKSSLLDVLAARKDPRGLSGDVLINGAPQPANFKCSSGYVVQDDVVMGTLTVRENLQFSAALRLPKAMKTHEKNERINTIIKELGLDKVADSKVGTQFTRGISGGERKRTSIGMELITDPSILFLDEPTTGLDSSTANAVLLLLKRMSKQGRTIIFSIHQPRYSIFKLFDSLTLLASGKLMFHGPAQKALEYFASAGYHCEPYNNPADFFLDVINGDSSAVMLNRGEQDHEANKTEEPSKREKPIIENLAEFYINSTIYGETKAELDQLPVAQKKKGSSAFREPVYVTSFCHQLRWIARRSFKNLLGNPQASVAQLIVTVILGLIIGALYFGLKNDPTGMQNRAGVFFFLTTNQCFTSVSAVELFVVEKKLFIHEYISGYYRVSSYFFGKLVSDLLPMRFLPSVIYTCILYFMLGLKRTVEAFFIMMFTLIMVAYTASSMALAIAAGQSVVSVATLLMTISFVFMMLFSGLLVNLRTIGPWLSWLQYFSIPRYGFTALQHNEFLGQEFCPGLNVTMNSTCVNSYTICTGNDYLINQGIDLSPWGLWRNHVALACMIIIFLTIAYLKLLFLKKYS
In short: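 Male SD rats (8 weeks, 250–270 g), acclimatized 1 week and fasted overnight with water, n = 5/group. Oral sulfasalazine 2 mg/kg alone or co-administered with test flavonol 5 mg/kg. Plasma was separated at 4 °C and sulfasalazine measured by LC-MS/MS after methanol precipitation with IS. Noncompartmental analysis: AUClast by trapezoidal rule, Cmax observed. Groups were compared with Student's t-test; mean ± SD.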

BCRP [3] = settings: amentoflavone 30 mg/kg co-administered with mitoxantrone, rats; cited from earlier work
BCRP [4] = settings: read-out: IC50 for BCRP inhibition; cited from earlier work
MDCKII-BCRP cells = test: Reversal of BCRP-mediated resistance to SN-38; assay type: cell-based, canine; settings: flavonol 5 µM; CC50 in MDCKII-BCRP comparable to mock cells
BCRP [5] = biological target: T2, BCRP (Homo sapiens, UniProt Q9UNQ0); test: BCRP inhibition, prazosin accumulation assay in MDCKII-BCRP cells; settings: for IC50: IC50 on BCRP activity, prazosin 5 µM, 20 min, MDCKII-BCRP; for inhibition at 20 min, 2 µM: human, pH 7.4
T2 sequence (Q9UNQ0 1-655): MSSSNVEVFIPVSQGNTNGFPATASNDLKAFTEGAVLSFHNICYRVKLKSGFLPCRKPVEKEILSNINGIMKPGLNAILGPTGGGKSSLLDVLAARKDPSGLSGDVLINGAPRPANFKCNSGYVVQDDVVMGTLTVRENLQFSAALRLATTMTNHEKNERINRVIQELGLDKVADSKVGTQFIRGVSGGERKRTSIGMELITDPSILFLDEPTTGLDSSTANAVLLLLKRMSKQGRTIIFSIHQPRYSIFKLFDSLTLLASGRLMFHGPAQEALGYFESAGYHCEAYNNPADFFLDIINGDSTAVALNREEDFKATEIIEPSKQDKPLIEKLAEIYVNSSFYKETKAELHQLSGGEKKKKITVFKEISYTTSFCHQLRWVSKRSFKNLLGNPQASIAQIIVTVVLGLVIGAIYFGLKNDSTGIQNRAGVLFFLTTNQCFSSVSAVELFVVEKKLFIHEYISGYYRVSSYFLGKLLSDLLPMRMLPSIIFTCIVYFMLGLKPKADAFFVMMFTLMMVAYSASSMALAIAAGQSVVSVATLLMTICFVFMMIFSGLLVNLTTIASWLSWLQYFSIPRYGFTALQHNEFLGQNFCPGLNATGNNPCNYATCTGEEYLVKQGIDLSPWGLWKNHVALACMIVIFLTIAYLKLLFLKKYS

[6] = Plasma pharmacokinetics of the flavonols after oral co-administration; assay type: in vivo, Sprague-Dawley (SD) rats; settings: male, Sprague-Dawley, rat, 5 mg/kg
In short: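 Fasted male SD rats (8 weeks, 250–270 g; n = 5) were dosed orally with test flavonol 5 mg/kg together with sulfasalazine 2 mg/kg. Flavonol in plasma was quantified by LC-MS/MS: methanol/IS protein precipitation, C18 gradient of ammonium formate and formic acid–acetonitrile. Noncompartmental parameters: AUClast by trapezoidal rule, AUCinf by extrapolation, Cmax/Tmax observed, t1/2 from terminal slope; mean ± SD.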

BCRP [7] = settings: cited from earlier work; remark: listed apart in the source

SMILES: COc1cc(Nc2ncc(F)c(Nc3ccc4c(n3)N(COP(=O)(O)O)C(=O)C(C)(C)O4)n2)cc(OC)c1OC [Fostamatinib]
increase of the plasma concentration of rosuvastatin (BCRP [1]): approximately two-fold

SMILES: O=C(O)c1cc(/N=N/c2ccc(S(=O)(=O)Nc3ccccn3)cc2)ccc1O [Sulfasalazine, sulfasalazine, reference compound]
half-life (BCRP [2]; sulfasalazine 2 mg/kg oral + 3,4’-dimethoxyflavone 5 mg/kg): 1.76 ± 0.29 h
half-life (BCRP [2]; sulfasalazine 2 mg/kg oral + 3,6,3’,4’-tetramethoxyflavone 5 mg/kg): 2.34 ± 1.23 h

SMILES: O=c1cc(-c2ccc(O)c(-c3c(O)cc(O)c4c(=O)cc(-c5ccc(O)cc5)oc34)c2)oc2cc(O)cc(O)c12 [amentoflavone]
increase of the AUC of mitoxantrone (BCRP [3]): 1.23 fold
IC50 (BCRP [4]): ~4 µM

SMILES: O=c1c(O)c(-c2cccc(O)c2)oc2cc(O)ccc12 [compound 8, 3,7,3’-Trihydroxyflavone]
reversal of BCRP-mediated resistance to SN-38 (MDCKII-BCRP cells): almost completely reversed BCRP-mediated resistance to SN-38
IC50 (BCRP [5]): < 5 µM

SMILES: O=c1c(O)c(-c2ccc(O)cc2O)oc2cc(O)cc(O)c12 [compound 31, 3,5,7,2’,4’-Pentahydroxyflavone]
IC50 (BCRP [5]): > 10 µM

SMILES: Cc1c(O)cc(O)c2c(=O)c(O)c(-c3ccc(O)c(O)c3)oc12 [compound 32, 3,5,7,3’,4’-Pentahydroxy-8-methylflavone]
IC50 (BCRP [5]): < 5 µM

SMILES: COc1ccc2oc(-c3cccc(OC)c3OC)c(OC)c(=O)c2c1 [compound 47, 3,6,2’,3’-Tetramethoxyflavone]
IC50 (BCRP [5]): > 10 µM

SMILES: COc1ccc(-c2oc3cc(O)cc(O)c3c(=O)c2OC)cc1O [compound 48, 5,7,3’-Trihydroxy-3,4’-dimethoxyflavone]
IC50 (BCRP [5]): < 5 µM

SMILES: COc1cc(O)c2c(=O)c(OC)c(-c3ccc(OC)c(OC)c3)oc2c1 [compound 50, 5-Hydroxy-3,7,3’,4’-tetramethoxyflavone]
reversal of BCRP-mediated resistance to SN-38 (MDCKII-BCRP cells): almost completely reversed BCRP-mediated resistance to SN-38
IC50 (BCRP [5]): < 5 µM

SMILES: COc1ccc(-c2oc3cc(OC)c(O)c(OC)c3c(=O)c2OC)cc1O [compound 52, 6,3’-Dihydroxy-3,5,7,4’-tetramethoxyflavone]
IC50 (BCRP [5]): < 5 µM

SMILES: COc1ccc(-c2oc3cc(OC)c(OC)c(OC)c3c(=O)c2OC)cc1 [compound 53, 3,5,6,7,4’-Pentamethoxyflavone]
IC50 (BCRP [5]): < 5 µM

SMILES: O=c1c(O)c(-c2ccccc2)oc2cc(O)ccc12 [compound no. 7, 3,7-Dihydroxyflavone]
IC50 (BCRP [5]): < 5 µM

SMILES: O=c1[nH]c(=O)c2c[nH]nc2[nH]1 [oxypurinol]
prolongation of half-life (BCRP [7]; individuals homozygous for the p.Q141K variant): 1.8 fold

SMILES: CC(C)c1nc(N(C)S(C)(=O)=O)nc(-c2ccc(F)cc2)c1/C=C/[C@@H](O)C[C@@H](O)CC(=O)O [rosuvastatin, reference compound]
increase in maximum plasma concentration (BCRP [7]; 421CA or 421AA genotypes versus 421CC wild-type homozygous genotype): 1.9 fold

Now from value to compound, other results behind:

IC50 (BCRP [5]): < 5 µM
inhibition at 20 min, 2 µM (BCRP [5]): 45.9%
SMILES: O=c1c(O)c(-c2ccc(O)c(O)c2)oc2cc(O)cc(O)c12 [compound no. 27, 3,5,7,3’,4’-Pentahydroxyflavone]

inhibition at 20 min, 2 µM (BCRP [5]): 45.5%
SMILES: COc1cc(-c2oc3cc(O)cc(O)c3c(=O)c2O)ccc1O [compound no. 29, 3,5,7,4’-Tetrahydroxy-3’-methoxyflavone]

increase of sulfasalazine AUClast versus sulfasalazine alone (BCRP [2]): 1.79 fold
increase of sulfasalazine Cmax versus sulfasalazine alone (BCRP [2]): approximately 1.83 fold
AUC(0-t) [6]: 12.4 ± 5 ng·h/mL
Cmax [6]: 13.5 ± 8.8 ng/mL
half-life [6]: 0.54 ± 0.15 h
SMILES: COc1ccc(-c2oc3ccccc3c(=O)c2OC)cc1 [compound no. 37, 3,4’-Dimethoxyflavone]

IC50 (BCRP [5]): < 5 µM
inhibition at 20 min, 2 µM (BCRP [5]): 45.2%
SMILES: COc1ccc2c(=O)c(OC)c(-c3ccc(O)c(OC)c3)oc2c1 [compound no. 43, 4’-Hydroxy-3,7,3’-trimethoxyflavone]
reversal of BCRP-mediated resistance to SN-38 (MDCKII-BCRP cells): almost completely reversed BCRP-mediated resistance to SN-38

increase of sulfasalazine AUClast versus sulfasalazine alone (BCRP [2]): 1.74 fold
increase of sulfasalazine Cmax versus sulfasalazine alone (BCRP [2]): 2.02 fold
IC50 (BCRP [5]): < 5 µM
inhibition at 20 min, 2 µM (BCRP [5]): 49.9%
AUC(0-t) [6]: 22.3 ± 1.6 ng·h/mL
Cmax [6]: 13.3 ± 0.6 ng/mL
half-life [6]: 2.24 ± 0.17 h
SMILES: COc1ccc2oc(-c3ccc(OC)c(OC)c3)c(OC)c(=O)c2c1 [compound no. 46, 3,6,3’,4’-Tetramethoxyflavone]
reversal of BCRP-mediated resistance to SN-38 (MDCKII-BCRP cells): almost completely reversed BCRP-mediated resistance to SN-38

IC50 (BCRP [5]): < 5 µM
inhibition at 20 min, 2 µM (BCRP [5]): 52%
SMILES: COc1ccc(-c2oc3cc(OC)c(OC)c(OC)c3c(=O)c2OC)cc1OC [compound no. 54, 3,5,6,7,3’,4’-Hexamethoxyflavone]

From PMC12325899 (Scientific Reports, 2025)
